Reference: ChEMBL document CHEMBL1123202, “Imidazo[4,5-c]pyridines (3-deazapurines) and their nucleosides as immunosuppressive and antiinflammatory agents” (1986)
The source made the active and inactive calls. No cut-off for these calls is given here.

What was measured:
[1] = system: EL4; assay: Inhibition of lymphocyte-mediated cytolysis at a concentration of 100 uM in [51Cr]- labelled EL4 leukemia cells; format: functional; conditions: Mus musculus
[2] = species on record: Mus musculus; assay: Compound was tested for inhibition of mouse connective tissue cell (L) growth at a concentration of 100 uM; format: functional; conditions: for inhibition at 100 µM: Mus musculus
Procedure, shortened: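 D-98 (human sternal marrow) and L (mouse connective tissue) cells were cultured with compound at 100 µM, and growth inhibition was reported as %. Procedure per earlier publication.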

[3] = species on record: Rattus norvegicus; assay: Dose required to produce an acute inflammatory response of the algal poly saccharide carrageenan into the pleural cavity of rat.; format: functional
[4] = system: D98 (Homo sapiens); assay: Compound was tested for inhibition of human sternal marrow cell (D98) growth at a concentration of 100 uM
[5] = system: Rattus norvegicus; assay: Dose required to produce an acute inflammatory response of the algal poly saccharide carrageenan into the pleural cavity of rat; IA is Inactive at 9 mg/kg; format: functional, organism-based; set-up: dose 9 mg/kg
[6] = system: Rattus norvegicus; assay: Dose required to produce an acute inflammatory response of the algal poly saccharide carrageenan into the pleural cavity of rat; IA is Inactive at 6 mg/kg; format: functional, organism-based; set-up: dose 6 mg/kg
[7] = system: EL4; assay: Compound was tested for inhibition of lymphocyte-mediated cytolysis at a concentration of 26 uM in [51Cr]- labeled EL4 leukemia cells; format: functional; conditions: Mus musculus
[8] = system: EL4; assay: Compound was tested for inhibition of lymphocyte-mediated cytolysis at a concentration of 50 uM in [51Cr]- labeled EL4 leukemia cells; format: functional; conditions: Mus musculus

Row | SMILES | inhibition at 100 µM [1] [%] | inhibition at 100 µM [2] [%] | ED50 [3] [mg/kg] | inhibition [4] [%] | ED50 [5] | ED50 [6] | Inhibition [2] [%] | inhibition at 26 µM [7] [%] | inhibition at 50 µM [8] [%]
1 | OC[C@H]1OC(n2cnc3c(NCc4ccccc4)nccc32)[C@H](O)[C@@H]1O (some centres not stated) | 5 | 38 | > 9 | 32 |  |  |  |  | 
2 | C[C@H]1OC(n2cnc3c(N)nccc32)[C@H](O)[C@@H]1O (some centres not stated) | 32 | 4 |  | 18 | inactive |  |  |  | 
3 | OC[C@H]1OC(n2cnc3c(Nc4ccccc4)nccc32)[C@H](O)[C@@H]1O (some centres not stated) | 10 | 18 | > 9 | 4 |  |  |  |  | 
4 | OCCNc1nccc2c1ncn2C1O[C@H](CO)[C@@H](O)[C@H]1O (some centres not stated) | 6 | 3 |  | 0 |  | inactive |  |  | 
5 | OC[C@H]1O[C@@H](n2cnc3c(S)nccc32)C[C@@H]1O | < 5 | 8 |  | 10 | inactive |  |  |  | 
6 | CSc1nccc2c1ncn2C1O[C@H](CO)[C@@H](O)[C@H]1O (some centres not stated) | < 5 | 40 |  | 24 | inactive |  |  |  | 
7 | CN(C)c1[nH]ccc2ncnc1-2 | 25 | 21 | 9 | 8 |  |  |  |  | 
8 | Nc1nccc2c1ncn2[C@H]1C[C@H](O)[C@@H](CO)O1 | 89 | 0 | 10 | 18 |  |  |  |  | 
9 | OC[C@H]1O[C@@H](n2cnc3c(SCc4ccccc4)nccc32)C[C@@H]1O | 11 | 19 |  | 18 | inactive |  |  |  | 
10 | CCNc1[nH]ccc2ncnc1-2 | < 5 | 11 |  | 3 |  | inactive |  |  | 
11 | OC[C@H]1O[C@@H](n2cnc3c(NCc4ccccc4)nccc32)C[C@@H]1O | 8 | 37 | > 9 | 18 |  |  |  |  | 
12 | CN(C)c1nccc2c1ncn2[C@H]1C[C@H](O)[C@@H](CO)O1 | < 5 | 6 | > 9 | 0 |  |  |  |  | 
13 | CN(C)c1nccc2c1ncn2C1O[C@H](CO)[C@@H](O)[C@H]1O (some centres not stated) | 10 | 14 | > 9 | 0 |  |  |  |  | 
14 | Nc1nccc2c1ncn2[C@@H]1O[C@H](CO)[C@@H](O)[C@H]1O | 80 | 49 | 3 | 56 |  |  |  |  | 
15 | CNc1nccc2c1ncn2C1O[C@H](CO)[C@@H](O)[C@H]1O (some centres not stated) | 11 | 21 |  | 8 |  | inactive |  |  | 
16 | c1cc2[nH]cnc2cn1 | < 5 | 12 | > 9 | 0 |  |  |  |  | 
17 | [N-]=[N+]=Nc1nccc2c1ncn2C1O[C@H](CO)[C@@H](O)[C@H]1O (some centres not stated) | < 5 | 8 | > 9 | 4 |  |  |  |  | 
18 | CSc1nccc2c1ncn2[C@H]1C[C@H](O)[C@@H](CO)O1 | < 5 | 30 | > 9 | 36 |  |  |  |  | 
19 | OC[C@H]1O[C@@H](n2cnc3cnccc32)[C@H](O)[C@@H]1O (stereo in doubt; 16) [listing 1 of 2 here] | < 5 |  |  |  |  |  | 8 |  | 
20 | [N-]=[N+]=Nc1[nH]ccc2ncnc1-2 | < 5 | 20 |  | 20 | inactive |  |  |  | 
21 | OC[C@H]1OC(n2cnc3c(SCc4ccccc4)nccc32)[C@H](O)[C@@H]1O (some centres not stated) | 30 | 43 | 9 | 30 |  |  |  |  | 
22 | CC1OC(n2cnc3c(N)nccc32)CC1O (configuration not stated) | 25 | 12 |  | 3 | inactive |  |  |  | 
23 | CCCCCCNc1[nH]ccc2ncnc1-2 | 100 | 82 | > 9 | 53 |  |  |  | 0 | 45

Row | SMILES | inhibition at 100 µM [1] [%] | inhibition at 100 µM [2] [%] | ED50 [3] [mg/kg] | inhibition [4] [%] | ED50 [5] | ED50 [6] | Inhibition [2] [%] | inhibition at 26 µM [7] [%] | inhibition at 50 µM [8] [%]
24 | c1ccc(CNc2[nH]ccc3ncnc2-3)cc1 | 57 | 68 | 9 | 75 |  |  |  |  | 
25 | CCCCCCNc1nccc2c1ncn2C1O[C@H](CO)[C@@H](O)[C@H]1O (some centres not stated) | 14 | 41 |  | 8 |  | inactive |  |  | 
26 | OC[C@H]1OC(n2cnc3c(Cl)nccc32)[C@H](O)[C@@H]1O (some centres not stated) | < 5 | 27 |  | 76 | inactive |  |  |  | 
27 | OC[C@H]1O[C@@H](n2cnc3cnccc32)C[C@@H]1O | < 5 | 0 | > 9 | 6 |  |  |  |  | 
28 | [N-]=[N+]=Nc1nccc2c1ncn2[C@H]1C[C@H](O)[C@@H](CO)O1 | 13 | 12 |  | 4 | inactive |  |  |  | 
29 | OC[C@H]1O[C@@H](n2cnc3c(Cl)nccc32)C[C@@H]1O | < 5 | 25 |  | 5 | inactive |  |  |  | 
30 | OCCNc1[nH]ccc2ncnc1-2 | < 5 | 16 | > 9 | 3 |  |  |  |  | 
31 | [O-][n+]1ccc2c(c1)ncn2C1O[C@H](CO)[C@@H](O)[C@H]1O (some centres not stated) | < 5 | 3 |  | 5 | inactive |  |  |  | 
32 | [N-]=[N+]=Nc1nccc2ncn([C@H]3C[C@H](O)[C@@H](CO)O3)c12 | < 5 | 2 | > 9 | 14 |  |  |  |  | 
33 | OC[C@H]1O[C@@H](n2cnc3cnccc32)[C@H](O)[C@@H]1O (stereo in doubt; 16) [listing 2 of 2 here] |  |  |  | 13 | inactive |  |  |  | 
34 | Clc1[nH]ccc2ncnc1-2 | < 5 | 29 | > 9 | 6 |  |  |  |  | 
35 | Nc1[nH]ccc2ncnc1-2 | < 5 | 24 | 8 | 60 |  |  |  |  | 
36 | [O-][n+]1ccc2c(c1)ncn2[C@H]1C[C@H](O)[C@@H](CO)O1 | < 5 | 13 |  | 0 | inactive |  |  |  | 
37 | CNc1[nH]ccc2ncnc1-2 | < 5 | 6 |  | 18 |  | inactive |  |  | 
38 | c1ccc(Nc2[nH]ccc3ncnc2-3)cc1 | 26 | 34 |  | 12 | inactive |  |  |  | 
39 | OC[C@H]1O[C@@H](n2cnc3cnccc32)[C@H](O)[C@@H]1O (stereo in doubt; 17) [listing 1 of 2 here] |  |  |  |  |  |  | 3 |  | 
40 | c1ccc(CSc2[nH]ccc3ncnc2-3)cc1 | 20 | 54 | > 9 | 26 |  |  |  |  | 
41 | CSc1[nH]ccc2ncnc1-2 | < 5 | 11 | 9 | 4 |  |  |  |  | 
42 | CCNc1nccc2c1ncn2C1O[C@H](CO)[C@@H](O)[C@H]1O (some centres not stated) | 8 | 20 |  | 4 |  | inactive |  |  | 
43 | [O-][n+]1ccc2[nH]cnc2c1 | 5 | 1 | > 9 | 3 |  |  |  |  | 
44 | OC[C@H]1OC(n2cnc3c(S)nccc32)[C@H](O)[C@@H]1O (some centres not stated) | < 5 | 3 | 9 | 6 |  |  |  |  | 
45 | OC[C@H]1O[C@@H](n2cnc3cnccc32)[C@H](O)[C@@H]1O (stereo in doubt; 17) [listing 2 of 2 here] |  |  |  | 1 | inactive |  |  |  | 
46 | Sc1[nH]ccc2ncnc1-2 | < 5 | 38 | 8 | 26 |  |  |  |  | 
